Assay results: ChEMBL document CHEMBL2396594, “Designing allosteric regulators of thrombin. Exosite 2 features multiple subsites that can be targeted by sulfated small molecules for inducing inhibition” (J Med Chem, 2013)

Tests used:
[1] = molecular target: Prothrombin (Homo sapiens, UniProt P00734); experiment: Inhibition of wild type recombinant human thrombin expressed in BHK cells using S2238 as substrate after overnight incubation at 25 degC
In short: (§1)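 BHK-expressed, HPC4 immunoaffinity-purified thrombins, activated from prothrombin form. Active-site concentration from amidolysis and antithrombin titration. Enzyme (1.5−7.5 nM final) incubated overnight at 25 °C with inhibitor in Tris pH 7.4 buffer in coated cuvettes. Residual activity from S2238 initial rate at A405, using at least 9−10 points. Logistic fit gives IC50. Ratio is mutant IC50 over wild-type IC50.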

[2] = species: Homo sapiens; experiment: Selectivity ratio of IC50 for recombinant human thrombin K236A mutant to IC50 for wild type recombinant human thrombin; in short: as §1
[3] = species: Homo sapiens; experiment: Inhibition of human plasma alpha-thrombin assessed as spectrozyme TH hydrolysis at 1 to 900 uM preincubated for 10 mins by spectrophotometric analysis relative to control; format: cell-free
In short: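 Human plasma α-thrombin (5 nM final) with inhibitor (1−900 μM final) in 20 mM Tris-HCl pH 7.4, 100 mM NaCl, 2.5 mM CaCl2, 0.1% PEG8000, PEG20000-coated cuvettes, 10 min. Spectrozyme TH then added (30 μM final). Initial rate from A405 increase. Residual activity fitted by logistic equation with floating Hill slope, Y0, YM to give IC50.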

[4] = Inhibition of recombinant human thrombin K235A mutant expressed in BHK cells using S2238 as substrate after overnight incubation at 25 degC; in short: as §1
[5] = species: Homo sapiens; experiment: (§2) Binding affinity to human plasma alpha-thrombin exosite-2 using spectrozyme TH as substrate after overnight incubation at 25 degC by spectrophotometric analysis in presence of 20 uM heparin octasaccharide; format: cell-free
[6] = as §2; format: cell-free
[7] = Inhibition of recombinant human thrombin K236A mutant expressed in BHK cells using S2238 as substrate after overnight incubation at 25 degC; in short: as §1
[8] = species: Homo sapiens; experiment: Uncompetitive inhibition of human plasma alpha-thrombin using spectrozyme TH as substrate assessed as decrease in substrate Km at 3.6 uM after overnight incubation at 25 degC by Michaelis-Menten equation analysis relative to control; format: cell-free
In short: (§3)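 5 nM plasma α-thrombin with fixed inhibitor, preincubated overnight at 25 °C or 2 h at 37 °C in 20 mM Tris-HCl pH 7.4, 100 mM NaCl, 2.5 mM CaCl2, 0.1% PEG8000. Initial Spectrozyme TH (2−80 μM) hydrolysis rate read at 405 nm with under 10% substrate consumption. Michaelis−Menten fit gives KM and VMAX; error ±1 SE.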

[9] = species: Homo sapiens; experiment: Selectivity ratio of IC50 for recombinant human thrombin R233A mutant to IC50 for wild type recombinant human thrombin; in short: as §1
[10] = species: Homo sapiens; experiment: (§4) Binding affinity to human plasma alpha-thrombin exosite-1 using spectrozyme TH as substrate after overnight incubation at 25 degC by spectrophotometric analysis in presence of 5 nM hirugen peptide; format: cell-free
[11] = as §4; format: cell-free
[12] = species: Homo sapiens; experiment: (§5) Binding affinity to human plasma alpha-thrombin exosite-2 using spectrozyme TH as substrate after overnight incubation at 25 degC by spectrophotometric analysis in presence of 25 uM unfractionated heparin; format: cell-free
[13] = as §5; format: cell-free
[14] = species: Homo sapiens; experiment: Uncompetitive inhibition of human plasma alpha-thrombin using spectrozyme TH as substrate assessed as decrease in substrate Km at 9.9 uM after 2 hrs at 37 degC by Michaelis-Menten equation analysis relative to control; format: cell-free; in short: as §3
[15] = species: Homo sapiens; experiment: Uncompetitive inhibition of human plasma alpha-thrombin using spectrozyme TH as substrate assessed as decrease in enzyme Vmax at 3.6 uM after overnight incubation at 25 degC by Michaelis-Menten equation analysis relative to control; format: cell-free; in short: as §3
[16] = species: Homo sapiens; experiment: (§6) Binding affinity to human plasma alpha-thrombin exosite-2 using spectrozyme TH as substrate after overnight incubation at 25 degC by spectrophotometric analysis in presence of 0.65 uM gamma'-fibrinogen peptide; format: cell-free
[17] = as §6; format: cell-free
[18] = Inhibition of recombinant human thrombin K169A mutant expressed in BHK cells using S2238 as substrate after overnight incubation at 25 degC; in short: as §1
[19] = species: Homo sapiens; experiment: (§7) Binding affinity to human plasma alpha-thrombin exosite-2 using spectrozyme TH as substrate after overnight incubation at 25 degC by spectrophotometric analysis in presence of 10 uM heparin octasaccharide; format: cell-free
[20] = as §7; format: cell-free
[21] = Inhibition of recombinant human thrombin R175A mutant expressed in BHK cells using S2238 as substrate after overnight incubation at 25 degC; in short: as §1
[22] = species: Homo sapiens; experiment: Uncompetitive inhibition of human plasma alpha-thrombin using spectrozyme TH as substrate assessed as decrease in enzyme Vmax at 9.9 uM after 2 hrs at 37 degC by Michaelis-Menten equation analysis relative to control; format: cell-free; in short: as §3
[23] = Inhibition of recombinant human thrombin R101A mutant expressed in BHK cells using S2238 as substrate after overnight incubation at 25 degC; in short: as §1
[24] = species: Homo sapiens; experiment: (§8) Binding affinity to human plasma alpha-thrombin exosite-2 using spectrozyme TH as substrate after overnight incubation at 25 degC by spectrophotometric analysis in presence of 0.2 uM gamma'-fibrinogen peptide; format: cell-free
[25] = as §8; format: cell-free
[26] = species: Homo sapiens; experiment: (§9) Binding affinity to human plasma alpha-thrombin exosite-2 using spectrozyme TH as substrate after overnight incubation at 25 degC by spectrophotometric analysis in presence of 6.5 uM gamma'-fibrinogen peptide; format: cell-free
[27] = as §9; format: cell-free
[28] = species: Homo sapiens; experiment: (§10) Binding affinity to human plasma alpha-thrombin exosite-2 using spectrozyme TH as substrate after overnight incubation at 25 degC by spectrophotometric analysis in presence of 4.2 uM unfractionated heparin; format: cell-free
[29] = as §10; format: cell-free
[30] = species: Homo sapiens; experiment: (§11) Binding affinity to human plasma alpha-thrombin exosite-2 using spectrozyme TH as substrate after overnight incubation at 25 degC by spectrophotometric analysis in presence of 2 uM gamma'-fibrinogen peptide; format: cell-free
[31] = as §11; format: cell-free
[32] = species: Homo sapiens; experiment: Selectivity ratio of IC50 for human plasma alpha-thrombin to IC50 for wild type recombinant human thrombin
[33] = Inhibition of recombinant human thrombin R233A mutant expressed in BHK cells using S2238 as substrate after overnight incubation at 25 degC; in short: as §1
[34] = species: Homo sapiens; experiment: (§12) Binding affinity to human plasma alpha-thrombin exosite-2 using spectrozyme TH as substrate after overnight incubation at 25 degC by spectrophotometric analysis in presence of 3 uM heparin octasaccharide; format: cell-free
[35] = as §12; format: cell-free
[36] = molecular target: Prothrombin (Homo sapiens, UniProt P00734, R97A); experiment: Inhibition of recombinant human thrombin R97A mutant expressed in BHK cells using S2238 as substrate after overnight incubation at 25 degC; in short: as §1
[37] = Inhibition of recombinant human thrombin R126A mutant expressed in BHK cells using S2238 as substrate after overnight incubation at 25 degC; in short: as §1

With `CCOC(=O)c1c(C)oc2cc(OC)c(OCc3oc4cc(OC)c(OCc5oc6cc(OC)c(OS(=O)(=O)[O-])cc6c5C(=O)OCC)cc4c3C(=O)OCC)cc12.[Na+]` the IC50 ([1]; read-out: IC50) was 260 nM, the IC50 ([1]; read-out: pIC50 (converted)) was 263 nM and the Ratio IC50 [2] was 1.5. It also gave an Efficacy [3] of 80%, an IC50 [4] of 270 nM and a pIC50 [4] of 6.57. It also gave a pIC50(app) [5] of 5.75, an IC50 [6] of 1800 nM and an IC50 [7] of 400 nM. The pIC50 [7] was 6.4, the fold change (FC) [8] was 3.1 and the Ratio IC50 [9] was 3.8. The pIC50(app) [10] was 6.1, the IC50 [11] was 800 nM and the pIC50(app) [12] was 5.42. It also gave an IC50 [13] of 3800 nM, a fold change (FC) [14] of 4.1 and a fold change (FC) [15] of 4.3. For the same compound, the pIC50(app) [16] was 5.95, the IC50 [17] was 1100 nM and the IC50 [18] was 330 nM. For the same compound, the pIC50 [18] was 6.48, the pIC50(app) [19] was 5.78 and the IC50 [20] was 1600 nM. For the same compound, the IC50 [21] was 430 nM, the pIC50 [21] was 6.363 and the fold change (FC) [22] was 5.7. The IC50 [23] was 390 nM, the pIC50 [23] was 6.41 and the pIC50(app) [24] was 5.94. It also gave an IC50 [25] of 1200 nM, a pIC50(app) [26] of 5.88 and an IC50 [27] of 1300 nM. The pIC50(app) [28] was 6, the IC50 [29] was 1000 nM and the pIC50(app) [30] was 5.92. For the same compound, the IC50 [31] was 1200 nM, the Ratio IC50 [32] was 2.5 and the IC50 [33] was 980 nM. The pIC50 [33] was 6.01, the pIC50(app) [34] was 5.87 and the IC50 [35] was 1400 nM. For the same compound, the IC50 ([36]; read-out: IC50) was 370 nM, the IC50 ([36]; read-out: pIC50 (converted)) was 363 nM and the IC50 [37] was 290 nM. For the same compound, the pIC50 [37] was 6.55.
